Assays:
Staphylococcus aureus [1] = assay: Antimicrobial activity against Staphylococcus aureus ATCC 43300 incubated for 18 hrs by CLSI method; assay type: functional; settings: ATCC 43300, 18 h
Klebsiella pneumoniae = assay: Antibacterial activity against Klebsiella pneumoniae 700603 incubated for 18 hrs by CLSI method; assay type: functional; settings: Klebsiella pneumoniae, 700603, 18 h
In short: (§1)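 Screen run by CO-ADD: mid-log cultures in cation-adjusted MHB, 5 × 10^5 CFU/mL, compounds at up to 32 μg/mL in 1:2 serial dilutions (8 steps), final DMSO ≤0.5%, duplicate. 37 °C for 18 h without shaking; OD600 read against media-only and untreated-bacteria references. MIC = lowest concentration giving ≥80% inhibition; colistin standard.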

[2] = Cytotoxicity against human HEK293 cells assessed as reduction in cell growth incubated for 20 hrs by resazurin dye-based fluorometric assay
In short: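 HEK293 cells, 5000 per well in DMEM + 10% FBS, exposed to compounds (top 32 μg/mL, 1:2 serial dilution ×8, ≤0.5% DMSO, duplicate) for 20 h at 37 °C, 5% CO2. Resazurin added (2.3 μg/mL final), 3 h further; fluorescence ex 560/em 590 nm. CC50 from sigmoidal dose-response fit against log concentration; tamoxifen standard.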

Staphylococcus aureus [3] = assay: Antimicrobial activity against Staphylococcus aureus ATCC 29213 incubated for 24 hrs by CLSI method; assay type: functional; settings: ATCC 29213, 24 h
In short: (§2)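 Broth microdilution per CLSI aerobic guidance in Mueller Hinton broth, ambient air, 35 °C for 24 h. DMSO stocks were diluted in water, then serially diluted with double-strength broth inoculum added, for final 0.25–128 μg/mL. […] MIC was read visually as the lowest concentration inhibiting growth; the modal value of triplicates was recorded.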

Staphylococcus aureus [4] = assay: Antibacterial activity against methicillin-resistant Staphylococcus aureus NCTC 10442 incubated for 24 hrs by CLSI method; assay type: functional; settings: NCTC 10442, 24 h; in short: as §2
Streptococcus pneumoniae = assay: Antibacterial activity against Streptococcus pneumoniae ATCC 49619 incubated for 24 hrs by CLSI method; assay type: functional; settings: ATCC 49619, 24 h
In short: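 CLSI broth microdilution in MHB with 2.5% lysed horse blood, 5% CO2, 35 °C, 24 h. Compounds from 5 mg/mL DMSO stocks diluted in water plus double-strength broth; final 0.25–128 μg/mL. […] Triplicate; modal MIC read visually as lowest growth-inhibiting concentration.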

Escherichia coli = assay: Antibacterial activity against Escherichia coli ATCC 25922 incubated for 18 hrs by CLSI method; assay type: functional; settings: ATCC 25922, 18 h; in short: as §1
Clostridioides difficile [5] = assay: Antibacterial activity against Clostridium difficile ATCC 700057 incubated for 48 hrs by CLSI method; assay type: functional; settings: ATCC 700057, 48 h
In short: (§3)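 Broth microdilution per CLSI anaerobe method in pre-reduced (2-4 h) Brucella broth with haemin and vitamin K, 35 °C anaerobically for 48 h. Compounds from 5 mg/mL DMSO stocks, twofold dilutions in water mixed with double-strength broth; final 0.25–128 μg/mL. […] Triplicate; modal MIC read visually as lowest concentration inhibiting growth.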

Enterococcus faecalis = assay: Antibacterial activity against Enterococcus faecalis ATCC 29212 incubated for 24 hrs by CLSI method; assay type: functional; settings: ATCC 29212, 24 h
Pseudomonas aeruginosa = assay: Antimicrobial activity against Pseudomonas aeruginosa ATCC 27853 incubated for 18 hrs by CLSI method; assay type: functional; settings: ATCC 27853, 18 h; in short: as §1
Clostridioides difficile [6] = assay: Antibacterial activity against Clostridium difficile NSW132 RT027 incubated for 48 hrs by CLSI method; assay type: functional; settings: NSW132 RT027, 48 h; in short: as §3
Acinetobacter baumannii = assay: Antimicrobial activity against Acinetobacter baumannii ATCC 19606 incubated for 18 hrs by CLSI method; assay type: functional; settings: ATCC 19606 = CIP 70.34 = JCM 6841, 18 h; in short: as §1

SMILES	MIC (Staphylococcus aureus [1])	MIC (Klebsiella pneumoniae)	CC50 at 20 h [2]	MIC (Staphylococcus aureus [3])	MIC (Staphylococcus aureus [4])	MIC (Streptococcus pneumoniae)	MIC (Escherichia coli)	MIC (Clostridioides difficile [5])	MIC (Enterococcus faecalis)	MIC (Pseudomonas aeruginosa)	MIC (Clostridioides difficile [6])	MIC (Acinetobacter baumannii)
CC(C)CCOc1ccc2ccccc2c1-c1c(OCc2cn(C[C@@H](CCCNC(=N)N)NC(=O)CCc3ccccc3)nn2)ccc2ccccc12.Cl	4 mg/L	> 32 mg/L	15.9 mg/L	4 mg/L	4 mg/L	8 mg/L	> 32 mg/L	16 mg/L	8 mg/L	> 32 mg/L	16 mg/L	> 32 mg/L
CC(C)CCOc1ccc2ccccc2c1-c1c(OCc2cn(C[C@@H](CCCCN)NC(=O)[C@@H](CCCNC(=N)N)NC(=O)CCCc3ccccc3)nn2)ccc2ccccc12.Cl.Cl				2 mg/L	4 mg/L	4 mg/L		8 mg/L	2 mg/L		16 mg/L	
CC(C)CCOc1ccc2ccccc2c1-c1c(OCc2cn(C[C@@H](CCCCN)NC(=O)c3ccccc3)nn2)ccc2ccccc12.Cl				8 mg/L	8 mg/L	16 mg/L		32 mg/L	8 mg/L		32 mg/L	
CC(C)CCOc1ccccc1-c1ccccc1OCc1cn(C[C@@H](CCCNC(=N)N)NC(=O)[C@@H](CCCCN)N=[N+]=[N-])nn1.Cl.Cl	8 mg/L	32 mg/L	> 32 mg/L	16 mg/L	16 mg/L	8 mg/L	16 mg/L	64 mg/L	16 mg/L	32 mg/L	32 mg/L	16 mg/L
CC(C)CCOc1ccc2ccccc2c1-c1c(OCc2cn(C[C@@H](CCCCN)NC(=O)[C@@H]3CCC(=O)N3)nn2)ccc2ccccc12.Cl				16 mg/L	16 mg/L	32 mg/L		32 mg/L	16 mg/L		64 mg/L	
CC(C)CCOc1ccc2ccccc2c1-c1c(OCc2cn(C[C@@H](CCCCN)NC(=O)[C@@H](CCCNC(=N)N)n3cc(CCc4ccccc4)nn3)nn2)ccc2ccccc12.Cl.Cl	4 mg/L	> 32 mg/L	> 32 mg/L	4 mg/L	4 mg/L	4 mg/L	> 32 mg/L	16 mg/L	4 mg/L	32 mg/L	16 mg/L	32 mg/L
CC(C)CCOc1ccc2ccccc2c1-c1c(OCc2cn(C[C@@H](CCCCN)NC(=O)CC(C)C)nn2)ccc2ccccc12.Cl				8 mg/L	8 mg/L	16 mg/L		16 mg/L	8 mg/L		32 mg/L	
CC(C)CCOc1ccc2ccccc2c1-c1c(OCc2cn(C[C@@H](CCCNC(=N)N)NC(=O)OCc3ccccc3)nn2)ccc2ccccc12.Cl	4 mg/L	> 32 mg/L	13.8 mg/L	4 mg/L	4 mg/L	8 mg/L	> 32 mg/L	32 mg/L	8 mg/L	> 32 mg/L	32 mg/L	> 32 mg/L
CC(C)CCOc1ccccc1-c1ccccc1OCc1cn(C[C@@H](CCCCN)NC(=O)[C@@H](CCCNC(=N)N)n2cc(Cc3ccccc3)nn2)nn1.Cl.Cl	4 mg/L	16 mg/L	21.9 mg/L	8 mg/L	8 mg/L	4 mg/L	16 mg/L	16 mg/L	16 mg/L	16 mg/L	16 mg/L	8 mg/L
CC(C)CCOc1ccccc1-c1ccccc1OCc1cn(C[C@@H](CCCCN)NC(=O)Cc2ccccc2)nn1.Cl	16 mg/L	> 32 mg/L	14.2 mg/L	8 mg/L	8 mg/L	8 mg/L	> 32 mg/L	32 mg/L	8 mg/L	32 mg/L	32 mg/L	32 mg/L
Cc1ccc(CC(=O)N[C@H](CCCCN)Cn2cc(COc3ccc4ccccc4c3-c3c(OCCC(C)C)ccc4ccccc34)nn2)cc1.Cl				8 mg/L	8 mg/L	32 mg/L		16 mg/L	8 mg/L		32 mg/L	
CC(C)CCOc1ccccc1-c1ccccc1OCc1cn(C[C@@H](CCCNC(=N)N)NC(=O)CCc2ccccc2)nn1.Cl	16 mg/L	> 32 mg/L	> 32 mg/L	16 mg/L	16 mg/L	32 mg/L	> 32 mg/L	128 mg/L	16 mg/L	> 32 mg/L	16 mg/L	> 32 mg/L
